# From ChEMBL document CHEMBL1944515 (J Med Chem, 2012)
# Active and inactive are the calls of the source. The calls are words filed in the database; no cut-off is given here.
# How the values were obtained:
# [1] = system: A549; assay: Cytotoxicity against human A549 cells after 72 hrs by MTT assay; format: functional, cell-based; conditions: A549, 72 h
# [2] = system: HeLa; assay: Cytotoxicity against human HeLa cells after 72 hrs by MTT assay; format: functional, cell-based
# [3] = system: HL-60; assay: Cytotoxicity against human HL60 cells after 72 hrs by MTT assay; format: functional, cell-based; conditions: HL-60, 72 h
# [4] = species on record: Bos taurus; assay: Displacement of [3H]colchicine from bovine tubulin at 5 uM by DEAE-cellulose filter method
# Method in brief: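 Inhibition of [3H]colchicine binding was measured in mixtures of 1 μM tubulin, 5 μM [3H]colchicine and 5 μM test compound. Results are percent inhibition of binding.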
# [5] = system: MCF7; assay: Cytotoxicity against human MCF7 cells after 72 hrs by MTT assay; format: functional, cell-based; conditions: MCF7, 72 h
# [6] = system: HT-29; assay: Cytotoxicity against human HT-29 cells after 72 hrs by MTT assay; format: functional, cell-based; conditions: HT-29, 72 h
# [7] = system: Jurkat; assay: Cytotoxicity against human Jurkat cells after 72 hrs by MTT assay; format: functional, cell-based
# Method in brief: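 8 × 10^3 cells/well were preincubated 18 h at 37 °C, 5% CO2, then given graded concentrations for 72 h, with final DMSO not above 0.25%. Viability was read by MTT. […] Mean ± SE from at least three experiments.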
# [8] = Inhibition of bovine tubulin polymerisation after 20 mins by turbidimetric analysis; set-up: species or system Bos taurus
# Method in brief: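 Bovine brain tubulin at 10 μM was preincubated with varying compound concentrations in glutamate buffer at 30 °C, cooled to 0 °C, and 0.4 mM GTP added. Samples were warmed to 30 °C and assembly followed by turbidity at 350 nm.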
# [9] = system: HeLa; assay: Induction of cell cycle arrest in human HeLa cells assessed as decrease in G1 phase cells at 15 to 250 nM after 24 hrs by flow cytometry; format: functional, cell-based
# Method in brief: (§1)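 5 × 10^5 exponentially growing HeLa cells were treated with 15–250 nM for 24 h, fixed in ice-cold 70% ethanol, then treated with lysis buffer containing RNase A and 0.1% Triton X-100. PI staining of DNA content, read by flow cytometry. Mean ± SEM of three independent experiments.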
# [10] = system: HeLa; assay: Induction of apoptosis in human HeLa cells assessed as increase in annexin-V positive apoptotic cells after 24 to 48 hrs by FITC conjugated annexin-V/PI staining-based flow cytometry; format: functional, cell-based
# Method in brief: (§2)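 Flow cytometry of HeLa cells after 24 or 48 h exposure, double-stained with annexin-V-FITC and propidium iodide. Excitation at 488 nm, emission at 525 nm (FITC) and 585 nm (PI). Quadrants scored as live, early apoptotic, late apoptotic or necrotic cells.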
# [11] = system: HeLa; assay: Induction of apoptosis in human HeLa cells assessed as increase in annexin-V positive apoptotic cells at 50 to 100 nM by FITC conjugated annexin-V/PI staining-based flow cytometry; format: functional, cell-based; conditions: TDE = time-dependent effect; method in brief: as §2
# [12] = system: HeLa; assay: Induction of ROS production in human HeLa cells at 50 to 100 nM after 24 to 48 hrs by HE staining-based flow cytometry; format: functional, cell-based
# Method in brief: (§3)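 HeLa cells were exposed for 24 or 48 h, then stained with hydroethidine or H2-DCFDA for ROS and read by flow cytometry. DMSO ≤0.25%. Mean ± SEM of three independent experiments.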
# [13] = system: HeLa; assay: Induction of cell cycle arrest in human HeLa cells assessed as G2/M phase cells at 60 nM after 24 hrs by flow cytometry; format: functional
# Method in brief: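 Exponentially growing HeLa cells (5 × 10^5) were treated 24 h at 15–250 nM. Cells were fixed in ice-cold 70% ethanol, lysed with RNase A/0.1% Triton X-100 buffer and stained with propidium iodide. DNA content was measured by flow cytometry to score G2/M fraction. Mean ± SEM of three independent experiments.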
# [14] = system: HeLa; assay: Induction of ROS production in human HeLa cells at 50 to 100 nM after 24 to 48 hrs by H2-DCFDA staining-based flow cytometry; format: functional, cell-based; method in brief: as §3
# [15] = system: HeLa; assay: Induction of cell cycle arrest in human HeLa cells assessed as decrease in S phase cells at 15 to 250 nM after 24 hrs by flow cytometry; format: functional, cell-based; method in brief: as §1
# [16] = Cytotoxicity against human CEM/VBL100 cells after 72 hrs by MTT assay; format: functional, cell-based; conditions: CEM/VBL100, 72 h
# Method in brief: (§4)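 Cells seeded at 8 × 10^3 per well and left 18 h at 37 °C, 5% CO2, then given fresh medium with compound at a range of concentrations for 72 h; DMSO at most 0.25% final. Viability read by MTT relative to 0.25% DMSO-treated cells. […] LoVoDoxo kept in Ham's F12 with 0.1 μg/mL doxorubicin; A549-T12 kept in DMEM with 12 nM paclitaxel.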
# [17] = system: HeLa; assay: Induction of cell cycle arrest in human HeLa cells assessed as increase in G2/M phase cells at 30 nM after 24 hrs by flow cytometry; format: functional, cell-based; method in brief: as §1
# [18] = system: CCRF-CEM; assay: Cytotoxicity against human CEM cells after 72 hrs by MTT assay; format: functional, cell-based; method in brief: as §4
# [19] = system: LoVo; assay: Cytotoxicity against human doxorubicin-resistant LoVo cells after 72 hrs by MTT assay; format: functional, cell-based; method in brief: as §4
# [20] = Cytotoxicity against human A549-T12 cells after 72 hrs by MTT assay; format: functional, cell-based; conditions: A549, 72 h; method in brief: as §4
# [21] = system: HeLa; assay: Induction of mitochondrial depolarization in human HeLa cells after 24 to 48 hrs by JC1-based fluorescent staining; format: functional, cell-based
# Method in brief: (§5)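 Mitochondrial membrane potential in HeLa cells after 24 or 48 h incubation, measured with the JC-1 dye by flow cytometry. Aggregates read as red (590 nm) and monomers as 530 nm; output is the percentage of depolarized cells. Mean ± SEM of three independent experiments.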
# [22] = system: A549; assay: Resistance ratio of IC50 for human A549-T12 cells to IC50 for human A549 cells; format: functional
# [23] = system: HeLa; assay: Induction of cell cycle arrest in human HeLa cells assessed as increase in G2/M phase cells after 24 hrs by flow cytometry; format: functional, cell-based; method in brief: as §1
# [24] = system: LoVo; assay: Resistance ratio of IC50 for human doxorubicin-resistant LoVo cells to human LoVo cells; format: functional
# [25] = system: LoVo; assay: Cytotoxicity against human LoVo cells after 72 hrs by MTT assay; format: functional, cell-based; method in brief: as §4
# [26] = system: HeLa; assay: Induction of mitochondrial depolarization in human HeLa cells at 50 to 100 nM by JC1-based fluorescent staining; format: functional, cell-based; conditions: TDE = time-dependent effect; method in brief: as §5
# [27] = system: CCRF-CEM; assay: Resistance ratio of IC50 for human CEM/VBL100 cells to IC50 for human CEM cells; format: functional
Compound,IC50 [1],IC50 [2],IC50 [3],inhibition [4],IC50 [5],IC50 [6],IC50 [7],IC50 [8],also measured
CCCOc1ccc(-c2nnnn2-c2cc(OC)c(OC)c(OC)c2)cc1,0.495 µM,11.1 nM,43.3 nM,46%,66.2 nM,105 nM,47 nM,3100 nM,
CCOc1ccc(-c2ncnn2-c2cc(OC)c(OC)c(OC)c2)cc1,,,,86%,,,,760 nM,
COc1ccc(-c2nnnn2-c2cc(OC)c(OC)c(OC)c2)cc1Cl,0.402 µM,2.3 nM,3.6 nM,50%,25.2 nM,35.9 nM,10 nM,3500 nM,
COc1cc(-n2nnnc2-c2cccs2)cc(OC)c1OC,> 10 µM,> 10000 nM,> 10000 nM,,> 10000 nM,> 10000 nM,> 10000 nM,,
CCOc1ccc(-n2nnnc2-c2cc(OC)c(OC)c(OC)c2)cc1,0.0074 µM,0.3 nM,0.7 nM,71%,2.8 nM,3.1 nM,0.26 nM,2000 nM,Activity [9]: Active; Activity [10]: Dose-dependent effect; Activity [11]: tde; Activity [12]: Active; Activity [13]: >80%; Activity [14]: Active; Activity [15]: Active; IC50 [16]: 0.5 nM; Activity [17]: Active; IC50 [18]: 3.8 nM; IC50 [19]: 96.9 nM; IC50 [20]: 4.2 nM; Activity [21]: Dose-dependent effect; Ratio IC50 [22]: 0.6; Activity [23]: Dose-dependent effect; Ratio IC50 [24]: 0.8; IC50 [25]: 118 nM; Activity [26]: tde; Ratio IC50 [27]: 0.1
COc1ccc(-c2nnnn2-c2cc(OC)c(OC)c(OC)c2)cc1OC,3.57 µM,259 nM,488 nM,,2720 nM,355 nM,345 nM,,
COc1ccc(-n2nnnc2-c2cc(OC)c(OC)c(OC)c2)cc1,> 10 µM,952 nM,40.3 nM,70%,27.1 nM,265 nM,209 nM,2100 nM,
COc1cc(-n2nnnc2-c2ccccc2)cc(OC)c1OC,> 10 µM,4100 nM,903 nM,,> 10000 nM,> 10000 nM,3.8 nM,,
COc1cc(-n2nnnc2-c2ccc(C(C)=O)cc2)cc(OC)c1OC,> 10 µM,648 nM,596 nM,,> 10000 nM,6030 nM,325 nM,,
COc1cc(-n2nnnc2-c2ccc(C)cc2)cc(OC)c1OC,3.42 µM,255 nM,329 nM,,1780 nM,673 nM,222 nM,,
CCCCCOc1ccc(-c2nnnn2-c2cc(OC)c(OC)c(OC)c2)cc1,> 10 µM,6400 nM,> 10000 nM,,> 10000 nM,> 10000 nM,> 10000 nM,,
COc1ccc(-c2nnnn2-c2cc(OC)c(OC)c(OC)c2)cc1,0.222 µM,2.6 nM,2.9 nM,54%,38.5 nM,4.6 nM,2.6 nM,2500 nM,
CCc1ccc(-c2nnnn2-c2cc(OC)c(OC)c(OC)c2)cc1,3.38 µM,29 nM,53.1 nM,47%,12.6 nM,182 nM,55.1 nM,3700 nM,
COc1cc(-c2nnnn2-c2cc(OC)c(OC)c(OC)c2)cc(OC)c1OC,> 10 µM,> 10000 nM,> 10000 nM,,> 10000 nM,> 10000 nM,> 10000 nM,,
COc1ccc(-c2nnnn2-c2cc(OC)c(OC)c(OC)c2)cc1C,0.0377 µM,2.1 nM,2 nM,59%,15.4 nM,5.6 nM,4.1 nM,2500 nM,
CCCCOc1ccc(-c2nnnn2-c2cc(OC)c(OC)c(OC)c2)cc1,> 10 µM,> 10000 nM,> 10000 nM,,> 10000 nM,> 10000 nM,> 10000 nM,,
COc1ccc(-c2nnnn2-c2cc(OC)c(OC)c(OC)c2)cc1F,0.332 µM,2.8 nM,7.3 nM,60%,29.7 nM,2.7 nM,1.3 nM,2100 nM,
